Usually IC50 stands for the concentration that inhibits the measured activity by half.

Test [1] can be described thus: Cytotoxicity against human WS1 cells assessed as reduction in cell viability incubated for 72 hrs by alamar blue assay. Conditions: WS1, 72 h. Format: cell-based. The method in brief: (§1)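 Cells seeded in 384-well plates and dosed 24 h after plating, in quadruplicate. Viability was read by alamarBlue fluorescence at 72 h. IC50 came from nonlinear regression as the mean of 4 replicates. Growth media carried 10% FBS and 1% pen/strep: UCH1/UCH2 in 4:1 IMDM:RPMI-1640 in gel-coated flasks; A431, PANC1 and WS1 in DMEM; DU145 and MCF7 in MEM; 5637 in RPMI-1640.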
For orientation: Resazurin is reduced to fluorescent resorufin, in cell work by metabolically active cells.

For test [2], the system named is A-431. Description: Cytotoxicity against human A-431 cells assessed as reduction in cell viability incubated for 72 hrs by alamar blue assay. Format: functional, cell-based. The following applies: A-431, 72 h. The method in brief:
as §1

For test [3], the system named is PANC-1. Description: Cytotoxicity against human PANC1 cells assessed as reduction in cell viability incubated for 72 hrs by alamar blue assay. It is filed as functional, cell-based. The following applies: PANC-1, 72 h. The method in brief: as §1
The nature of test [4]: Cytotoxicity against human UCH2 cells assessed as reduction in cell viability incubated for 72 hrs by alamar blue assay. It is filed as functional, cell-based. The following applies: UCH2, 72 h. In short, it runs like this: as §1
Test [5] concerns MCF7. Description: Cytotoxicity against human MCF7 cells assessed as reduction in cell viability incubated for 72 hrs by alamar blue assay. Conditions: MCF7, 72 h. It is filed as functional, cell-based. The method in brief: as §1
The nature of test [6]: Cytotoxicity against human UCH1 cells assessed as reduction in cell viability incubated for 72 hrs by alamar blue assay. Format: functional, cell-based. The following applies: UCH1, 72 h. The method in brief: as §1
The test system of test [7] is 5637. The test can be described thus: Cytotoxicity against human 5637 cells assessed as reduction in cell viability incubated for 72 hrs by alamar blue assay. It is filed as functional, cell-based. The following applies: Homo sapiens, 5637, 72 h. The method in brief:
as §1

Test [8] concerns DU-145. The test can be described thus: Cytotoxicity against human DU-145 cells assessed as reduction in cell viability incubated for 72 hrs by alamar blue assay. It is filed as functional, cell-based. The following applies: DU-145, 72 h. In short, it runs like this: as §1

As for `N#CC1=Nc2c(c(-c3ccccc3)nn2-c2ccccc2)SS1`, the IC50 is > 100 µM in test [1]; 72 µM in test [2]; 75 µM in test [3]; 68 µM in test [4]; 36 µM in test [5]; 55 µM in test [6]. Also, the 50% inhibitory concentration (IC50) in test [7] was 14 µM; in test [8] it was 16 µM.

As for `Clc1nss/c1=N\c1ccc(OCc2ccccc2)cc1`, the IC50 was > 100 µM in test [1]; > 100 µM in test [2]; > 100 µM in test [3]; > 100 µM in test [4]; 50 µM in test [5]; 44 µM in test [6]. Moreover, the figures for the IC50 in test [7] and in test [8] were 13 µM and 45 µM, respectively.

As to `CSc1ccc(/N=c2\ssnc2Cl)cc1`, the IC50 in test [1] turned out to be 66 µM; in test [2], 51 µM; in test [3] it was 86 µM; in test [4] it was 37 µM; in test [5], 36 µM; in test [6] it was 38 µM. Further, the figures for the 50% inhibitory concentration (IC50) in test [7] and in test [8] were 34 µM and 14 µM, respectively.

`Clc1nss/c1=N\c1cc(-c2ccccc2)n[nH]1`: the IC50 in test [1] is > 100 µM; in test [2], > 100 µM; in test [3], 23 µM; in test [4] it was 38 µM; in test [5] it was 9.3 µM; in test [6], 59 µM. The IC50 in test [7] came out at 16 µM; in test [8], 11 µM.

For `N#Cc1cc(Br)ccc1/N=c1\ssnc1N1CCN(CCCl)CC1`, the IC50 in test [1] was > 100 µM; in test [2], > 100 µM; in test [3] it was 18 µM; in test [4], 23 µM; in test [5], 4.1 µM; in test [6], 32 µM. The values for the IC50 in test [7] and in test [8] were 8 µM and 15 µM, respectively.

For the compound `N#CSCCN1CCN(c2nss/c2=N\c2ccccc2)CC1`, the 50% inhibitory concentration (IC50) in test [1] is > 100 µM; in test [2], > 100 µM; in test [3], 16 µM; in test [4], 38 µM; in test [5], 32 µM; in test [6], 38 µM. Further, the IC50 in test [7] turned out to be 93 µM; in test [8] it was 14 µM.

For the compound `N#Cc1c(Br)cccc1/N=c1\ssnc1Cl`, the IC50 in test [1] is > 100 µM; in test [2] it was > 100 µM; in test [3] it was 13 µM; in test [4] it was 65 µM; in test [5], 28 µM; in test [6], 39 µM. For the same compound, the half-inhibitory concentration (IC50) in test [7] is 14 µM; in test [8] it was 42 µM.

On to `Cc1cc(OC(F)(F)F)ccc1/N=c1\ssnc1Cl`, for which the IC50 in test [1] is > 100 µM; in test [2], > 100 µM; in test [3] it was 76 µM; in test [4], 87 µM; in test [5] it was 43 µM; in test [6], 57 µM. Further, the IC50 in test [7] was determined as 47 µM; in test [8], 18 µM.

`O=S(=O)(Nc1ncccn1)c1ccc(/N=c2\ssnc2Cl)cc1`: the IC50 in test [1] was > 100 µM; in test [2], > 100 µM; in test [3], 37 µM; in test [4], 19 µM; in test [5] it was 3 µM; in test [6], 34 µM. For the same compound, the figures for the 50% inhibitory concentration (IC50) in test [7] and in test [8] were 39 µM and 29 µM, respectively.

Turning to `Clc1nss/c1=N\c1ccc(Br)cc1`, the concentration for half-maximal inhibition (IC50) was > 100 µM in test [1]; > 100 µM in test [2]; 35 µM in test [3]; 51 µM in test [4]; 11 µM in test [5]; 43 µM in test [6]. Besides, the IC50 in test [7] was found to be 36 µM; in test [8], 48 µM.

On to `Clc1nss/c1=N\c1cccc(Br)c1`, for which the 50% inhibitory concentration (IC50) was 94 µM in test [1]; > 100 µM in test [2]; 38 µM in test [3]; 59 µM in test [4]; 6.7 µM in test [5]; 40 µM in test [6]. The IC50 in test [7] is 53 µM; in test [8], 27 µM.

Regarding `CN(CCN1CCN(c2nssc2=O)CC1)c1ccccc1`, the IC50 in test [1] was 20 µM; in test [2] it was 17 µM; in test [3], 21 µM; in test [4], 17 µM; in test [5], 2.2 µM; in test [6], 12 µM. Further, the 50% inhibitory concentration (IC50) in test [7] stood at 12 µM; in test [8], 4.4 µM.

For the compound `N#CSCCN1CCN(c2nssc2=O)CC1`, the 50% inhibitory concentration (IC50) in test [1] is 17 µM; in test [2] it was 25 µM; in test [3] it was 11 µM; in test [4], 14 µM; in test [5], 5.4 µM; in test [6], 12 µM. Further, the IC50 came to 39 µM in test [7] and 3.3 µM in test [8].

Regarding `N#CC1=Nc2c(c(-c3ccccc3)nn2Cc2ccccc2)SS1`, the IC50 in test [1] is 51 µM; in test [2] it was 54 µM; in test [3] it was > 100 µM; in test [4], > 100 µM; in test [5] it was 54 µM; in test [6] it was > 100 µM. The IC50 is 8.7 µM in test [7] and 32 µM in test [8].

With `Clc1nss/c1=N\c1ccc2c(c1)OCO2`, the 50% inhibitory concentration (IC50) in test [1] was 84 µM; in test [2] it was 95 µM; in test [3], 24 µM; in test [4], 22 µM; in test [5], 19 µM; in test [6], 28 µM. In addition, the IC50 was 32 µM in test [7] and 17 µM in test [8].

In the case of `O=C1c2ccccc2C(=O)N1CCN1CCN(c2nssc2=S)CC1`, the IC50 was > 100 µM in test [1]; > 100 µM in test [2]; 73 µM in test [3]; > 100 µM in test [4]; 51 µM in test [5]; 46 µM in test [6]. The figures for the IC50 in test [7] and in test [8] were 25 µM and 23 µM, respectively.

Take `CCCCOc1ccc(/N=c2\ssnc2Cl)cc1`: the 50% inhibitory concentration (IC50) in test [1] was > 100 µM; in test [2] it was > 100 µM; in test [3], > 100 µM; in test [4] it was 48 µM; in test [5], 42 µM; in test [6] it was 54 µM. Further, the concentration for half-maximal inhibition (IC50) in test [7] is 18 µM; in test [8], 52 µM.

`O=C(OCCN1CCN(c2nss/c2=N\c2ccccc2)CC1)c1ccccc1`: the IC50 was determined as 38 µM in test [1]; 36 µM in test [2]; 60 µM in test [3]; 34 µM in test [4]; 17 µM in test [5]; 23 µM in test [6]. In addition, the IC50 in test [7] worked out at 13 µM; in test [8], 30 µM.

In the case of `Cc1nn(C)c2c1SSC(C#N)=N2`, the IC50 in test [1], in test [2], in test [3], in test [4], in test [5] and in test [6] was > 100 µM throughout. In addition, the IC50 is 81 µM in test [7] and 40 µM in test [8].

With `c1ccc(/N=c2\ssnc2N2CCN(CCNc3ccccc3)CC2)cc1`, the IC50 in test [1] was 55 µM; in test [2], 87 µM; in test [3], 67 µM; in test [4], 21 µM; in test [5] it was 10 µM; in test [6], 25 µM. Further, the IC50 in test [7] turned out to be 18 µM; in test [8], 55 µM.

Regarding `Clc1nss/c1=N\c1cc(-c2ccccc2)nn1Cc1ccccc1`, the concentration for half-maximal inhibition (IC50) in test [1] was > 100 µM; in test [2] it was > 100 µM; in test [3], 18 µM; in test [4], 52 µM; in test [5], 30 µM; in test [6], 30 µM. The IC50 in test [7] was found to be 16 µM; in test [8], 14 µM.

On to `Clc1nss/c1=N\c1nccs1`, for which the IC50 amounted to 24 µM in test [1]; 17 µM in test [2]; 24 µM in test [3]; 22 µM in test [4]; 45 µM in test [5]; 10 µM in test [6]. Besides, the IC50 in test [7] came to 15 µM; in test [8], 8.1 µM.

As for `Cc1cc(/N=c2\ssnc2Cl)n[nH]1`, the IC50 in test [1] stood at 40 µM; in test [2], 69 µM; in test [3], 27 µM; in test [4], 18 µM; in test [5], 18 µM; in test [6], 33 µM. The IC50 in test [7] is 20 µM; in test [8], 14 µM.

As for `Clc1nss/c1=N\c1ccc(Oc2ccccc2)cc1`, the IC50 in test [1] is > 100 µM; in test [2] it was > 100 µM; in test [3] it was 55 µM; in test [4] it was 33 µM; in test [5], 35 µM; in test [6] it was 30 µM. The IC50 is 35 µM in test [7] and > 100 µM in test [8].

With `O=c1ssnc1N1CCN(CCSc2nc3ccccc3s2)CC1`, the IC50 was 92 µM in test [1]; 90 µM in test [2]; 77 µM in test [3]; 31 µM in test [4]; 9.9 µM in test [5]; 25 µM in test [6]. The IC50 in test [7] worked out at 33 µM; in test [8], 22 µM.

On to `O=S(=O)(Nc1nccs1)c1ccc(/N=c2\ssnc2Cl)cc1`, for which the IC50 in test [1] was > 100 µM; in test [2] it was > 100 µM; in test [3] it was 97 µM; in test [4] it was 36 µM; in test [5], 49 µM; in test [6], 30 µM. For the same compound, the IC50 in test [7] worked out at 27 µM; in test [8] it was 92 µM.

The values are drawn from ChEMBL document CHEMBL4819119, “Design and evaluation of 1,2,3-dithiazoles and fused 1,2,4-dithiazines as anti-cancer agents” (Bioorg Med Chem Lett, 2021).
